According to ChEMBL document CHEMBL1944562, “Design, synthesis of some new (2-aminothiazol-4-yl)methylester derivatives as possible antimicrobial and antitubercular agents” (2012):
Values after ≈ are worked out from the molar mass of the structure shown.

Legend:
Format in all cases: functional
[1] = tested on: Talaromyces marneffei; test: Antifungal activity against Penicillium marneffei after 3 to 4 days by serial plate dilution method
[2] = tested on: Klebsiella pneumoniae; test: Antibacterial activity against Klebsiella pneumoniae at MIC after 3 to 4 days
Summary of the method: (§1)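 Agar well diffusion on seeded agar plates, 20 mL agar per dish, dried 1 h at 37 °C. Wells punched and loaded with test compound in DMSO at its MIC. DMSO-only control. Plates run in triplicate and kept 3-4 days at 37 °C. Inhibition zone diameter measured.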

[3] = tested on: Aspergillus fumigatus; test: Antifungal activity against Aspergillus fumigatus NCIM N0.902 after 3 to 4 days by serial plate dilution method
[4] = tested on: Mycobacterium tuberculosis; test: Antitubercular activity against Mycobacterium tuberculosis H37Rv after 7 days by resazurin assay; details: 168 h
Summary of the method: (§2)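 M. tuberculosis H37Rv ATCC 27294 grown in Middlebrook 7H9 broth with 10% OADC and adjusted to McFarland 2. Culture was diluted 1:4 into fresh medium. Compounds came from 2 mg/mL DMF stocks, screened first at 1, 10 and 100, then at 0.3125–5. DMF-only controls were included. After 7 days at 37 °C, 0.01% resazurin was added; a blue-to-pink change marked growth, and the MIC was read.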

[5] = tested on: Bacillus subtilis; test: Antibacterial activity against Bacillus subtilis after 16 to 18 hrs by […]
[6] = tested on: Trichophyton mentagrophytes; test: Antifungal activity against Trichophyton mentagrophytes after 3 to 4 days by serial plate dilution method
[7] = tested on: Aspergillus flavus; test: Antifungal activity against Aspergillus flavus NCIM N0.524 after 3 to 4 days by serial plate dilution method
[8] = tested on: Klebsiella pneumoniae; test: Antibacterial activity against Klebsiella pneumoniae after 16 to 18 hrs by […]
[9] = tested on: Candida albicans; test: Antifungal activity against Candida albicans after 3 to 4 days by serial plate dilution method
[10] = tested on: Escherichia coli; test: Antibacterial activity against Escherichia coli ATCC 25922 at MIC after 3 to 4 days; summary of the method: as §1
[11] = tested on: Staphylococcus aureus; test: Antibacterial activity against Staphylococcus aureus ATCC 25923 at […] after 3 to 4 days; summary of the method: as §1
[12] = tested on: Aspergillus flavus; test: Antifungal activity against Aspergillus flavus NCIM N0.524 at MIC after 3 to 4 days
Summary of the method: (§3)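 Fungal suspension made by transferring a loopful of culture to 3 mL saline and seeding agar plates, 20 mL agar per dish, dried 1 h at 37 °C. Punched wells loaded with test compound in DMSO at its MIC. DMSO-only control. Triplicate plates held 3-4 days at 37 °C. Inhibition zone diameter measured.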

[13] = tested on: Candida albicans; test: Antifungal activity against Candida albicans at MIC after 3 to 4 days; summary of the method: as §3
[14] = tested on: Talaromyces marneffei; test: Antifungal activity against Penicillium marneffei at MIC after 3 to 4 days; summary of the method: as §3
[15] = tested on: Staphylococcus aureus; test: Antibacterial activity against Staphylococcus aureus ATCC 25923 after 16 to 18 hrs by serial plate dilution method
[16] = tested on: Mycolicibacterium smegmatis; test: Antitubercular activity against Mycobacterium smegmatis ATCC 19420 after 7 days by resazurin assay; details: ATCC 19420, 168 h
Summary of the method: (§4)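 Middlebrook 7H9 broth with 10% OADC, culture adjusted to McFarland 2. 50 µL culture added to 150 µL fresh medium. Stocks at 2 mg/mL in DMF, tested first at 1, 10 and 100 µg/mL, then at 0.3125-5 µg/mL. DMF controls. After 7 days at 37 °C, 0.01% resazurin added. Blue-to-pink change read for MIC.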

[17] = tested on: Aspergillus fumigatus; test: Antifungal activity against Aspergillus fumigatus NCIM N0.902 at MIC after 3 to 4 days; summary of the method: as §3
[18] = tested on: Trichophyton mentagrophytes; test: Antifungal activity against Trichophyton mentagrophytes at MIC after 3 to 4 days; summary of the method: as §3
[19] = tested on: Escherichia coli; test: Antibacterial activity against Escherichia coli ATCC 25922 after 16 to 18 hrs by […]
[20] = tested on: Pseudomonas aeruginosa; test: Antibacterial activity against Pseudomonas aeruginosa ATCC 27853 after 16 to 18 hrs by […]
[21] = tested on: Bacillus subtilis; test: Antibacterial activity against Bacillus subtilis at MIC after 3 to 4 days; summary of the method: as §1
[22] = tested on: Mycolicibacterium fortuitum; test: Antitubercular activity against Mycobacterium fortuitum ATCC 19542 after 7 days by resazurin assay; details: ATCC 19542, 168 h; summary of the method: as §4
[23] = tested on: Pseudomonas aeruginosa; test: Antibacterial activity against Pseudomonas aeruginosa ATCC 27853 at MIC after 3 to 4 days; summary of the method: as §1
[24] = tested on: Mycobacterium tuberculosis; test: Antitubercular activity against Mycobacterium tuberculosis H37Rv assessed as growth inhibition after 7 days by resazurin assay; summary of the method: as §2

Structure (SMILES)	MIC [1] [µg/mL]	diameter of the inhibition zone (DIZ) [2] [mm]	MIC [3] [µg/mL]	MIC [4] [µg/mL]	MIC [5] [µg/mL]	MIC [6] [µg/mL]	MIC [7] [µg/mL]	MIC [8] [µg/mL]	MIC [9] [µg/mL]	diameter of the inhibition zone (DIZ) [10] [mm]	diameter of the inhibition zone (DIZ) [11] [mm]	diameter of the inhibition zone (DIZ) [12] [mm]	diameter of the inhibition zone (DIZ) [13] [mm]	diameter of the inhibition zone (DIZ) [14] [mm]	MIC [15] [µg/mL]	MIC [16] [µg/mL]	diameter of the inhibition zone (DIZ) [17] [mm]	diameter of the inhibition zone (DIZ) [18] [mm]	MIC [19] [µg/mL]	MIC [20] [µg/mL]	further results
Nc1nc(COC(=O)c2ccc(Br)cc2)cs1	25 (≈ 79.8 µM)	16	25 (≈ 79.8 µM)	2.5 (≈ 7.98 µM)	25 (≈ 79.8 µM)	12.5 (≈ 39.9 µM)	25 (≈ 79.8 µM)	6.25 (≈ 20 µM)	6.25 (≈ 20 µM)	<10	<10	<10	16	<10	25 (≈ 79.8 µM)	2.5 (≈ 7.98 µM)	<10	11	25 (≈ 79.8 µM)	25 (≈ 79.8 µM)	diameter of the inhibition zone (DIZ) [21]: <10 mm; MIC [22]: > 100 µg/mL; diameter of the inhibition zone (DIZ) [23]: <10 mm; growth inhibition (GI) [24]: <90%
Nc1nc(COC(=O)c2c(F)cccc2Cl)cs1	25 (≈ 87.2 µM)	11	25 (≈ 87.2 µM)	0.625 (≈ 2.18 µM)	6.25 (≈ 21.8 µM)	25 (≈ 87.2 µM)	25 (≈ 87.2 µM)	12.5 (≈ 43.6 µM)	12.5 (≈ 43.6 µM)	<10	16	<10	11	<10	6.25 (≈ 21.8 µM)	10 (≈ 34.9 µM)	<10	<10	25 (≈ 87.2 µM)	12.5 (≈ 43.6 µM)	diameter of the inhibition zone (DIZ) [21]: 16 mm; MIC [22]: 10 µg/mL (≈ 34.9 µM); diameter of the inhibition zone (DIZ) [23]: 11 mm; growth inhibition (GI) [24]: 95%
N#Cc1ccc(C(=O)OCc2csc(N)n2)cn1	25 (≈ 96.1 µM)	16	6.25 (≈ 24 µM)	> 100	6.25 (≈ 24 µM)	6.25 (≈ 24 µM)	25 (≈ 96.1 µM)	6.25 (≈ 24 µM)	25 (≈ 96.1 µM)	16	16	<10	<10	<10	6.25 (≈ 24 µM)	> 100	16	16	6.25 (≈ 24 µM)	6.25 (≈ 24 µM)	diameter of the inhibition zone (DIZ) [21]: 16 mm; MIC [22]: > 100 µg/mL; diameter of the inhibition zone (DIZ) [23]: 16 mm; growth inhibition (GI) [24]: 0%
Nc1nc(COC(=O)c2ccco2)cs1	6.25 (≈ 27.9 µM)	16	25 (≈ 111 µM)	> 100	6.25 (≈ 27.9 µM)	25 (≈ 111 µM)	6.25 (≈ 27.9 µM)	6.25 (≈ 27.9 µM)	6.25 (≈ 27.9 µM)	16	16	16	16	16	6.25 (≈ 27.9 µM)	> 100	<10	<10	6.25 (≈ 27.9 µM)	6.25 (≈ 27.9 µM)	diameter of the inhibition zone (DIZ) [21]: 16 mm; MIC [22]: > 100 µg/mL; diameter of the inhibition zone (DIZ) [23]: 16 mm; growth inhibition (GI) [24]: 0%
Nc1nc(COC(=O)c2c(F)cc(F)cc2F)cs1	6.25 (≈ 21.7 µM)	<10	6.25 (≈ 21.7 µM)	5 (≈ 17.3 µM)	25 (≈ 86.7 µM)	6.25 (≈ 21.7 µM)	6.25 (≈ 21.7 µM)	25 (≈ 86.7 µM)	6.25 (≈ 21.7 µM)	16	<10	16	16	16	25 (≈ 86.7 µM)	10 (≈ 34.7 µM)	16	16	6.25 (≈ 21.7 µM)	6.25 (≈ 21.7 µM)	diameter of the inhibition zone (DIZ) [21]: <10 mm; MIC [22]: > 100 µg/mL; diameter of the inhibition zone (DIZ) [23]: 16 mm; growth inhibition (GI) [24]: <90%
N#Cc1cccc(C(=O)OCc2csc(N)n2)n1	6.25 (≈ 24 µM)	<10	12.5 (≈ 48 µM)	10 (≈ 38.4 µM)	25 (≈ 96.1 µM)	12.5 (≈ 48 µM)	6.25 (≈ 24 µM)	25 (≈ 96.1 µM)	25 (≈ 96.1 µM)	11	<10	16	<10	16	25 (≈ 96.1 µM)	> 100	11	11	12.5 (≈ 48 µM)	25 (≈ 96.1 µM)	diameter of the inhibition zone (DIZ) [21]: <10 mm; MIC [22]: > 100 µg/mL; diameter of the inhibition zone (DIZ) [23]: <10 mm; growth inhibition (GI) [24]: <90%
